PGC1a acetyl inh: inhibitors of PGC1a acetylation signal, primary screen, cell-based, U2OS, AlphaScreen, inhibitor mode; AlphaScreen anti-acetyl-lysine; with virally co-expressed GCN5 acetyltransferase; inhibition, % at 15.6 µM; 350,000 tested, 0.17% active;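 active = every replicate shows inhibition of at least 40%; inconclusive = mean inhibition at least 40% but some replicate below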
Cneo AK release: Cryptococcus neoformans cell lysis inducers, primary screen, AK release luminescence, single concentration. C. neoformans lysis, adenylate kinase release luminescence, 4 h; normalised: neutral wells 0, clomiphene wells 100. lysis activity, % at 15 µM. 360,000 tested, 0.2% active. AID 651654, 2012;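 active = mean lysis activity across replicates of at least 80%, whatever share of replicates individually reach that level; inactive = mean lysis activity below 80%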
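Assay system: log-phase C. neoformans yeast / Quantity: yeast cell density of 5 × 10^6 cells/mL / Medium: fresh YPD growth medium / Compound: single dose / Timing: static 4 h at 37 °C with compound, 1 h detection / Measured by: adenylate kinase release luminescence / Read-out: lysis from increased AK signal / Benchmarks: Clomiphene as positive lysis control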
PglD inh: C. jejuni PglD acetyltransferase inhibitors, primary screen, biochemical, DTNB colorimetric, single point; purified PglD enzyme, DTNB colorimetric CoA detection; UDP-N-acetylbacillosamine N-acetyltransferase PglD (Campylobacter jejuni); 360,000 tested, 0.098% active; inhibition, % at 12.5 µM; AID 602405, 2012; in the data active = inhibition above about 16%, passing the limit was not always enough; inconclusive = no clear call, values can overlap the other calls
Vif inh: HIV Vif self-association inhibitors, primary screen, imaging, HEK293T, single point | inhibition, % at 7.49 µM | HEK293T cells, Vif self-association by quenched fluorescence, 24 h | AID 602346, 2012 | 340,000 tested, 0.35% active; in the data active = inhibition above about 50%, passing the limit was not always enough; inconclusive = no clear call, values can overlap the other calls; inactive = below about 31%
FGF22 binding: binders of human FGF22 protein, primary screen, FGF22 synaptogenesis inhibitor project, biophysical, thermal shift, single point | 340,000 tested, 1.5% active | activity (Tm shift, normalised), % at 9.99 µM | recombinant FGF22 thermal shift, SYPRO orange fluorescence; percent of sucrose octasulfate shift, DMSO zero | AID 651658, 2012 | Fibroblast growth factor 22 (Homo sapiens), Q9HCT0;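 active = mean Tm shift, scaled 0 neutral to 100 positive control, at about 1.3% or above, every replicate too, limit read from the data; inconclusive = no clear call, values can overlap the other calls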
Target sequence (Q9HCT0 whole entry, looked up): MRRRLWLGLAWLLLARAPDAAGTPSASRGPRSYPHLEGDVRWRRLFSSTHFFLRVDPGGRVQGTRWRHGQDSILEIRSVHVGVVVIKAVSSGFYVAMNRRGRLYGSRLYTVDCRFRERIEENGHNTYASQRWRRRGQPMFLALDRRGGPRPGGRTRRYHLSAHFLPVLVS
rRNA inh HTS: reduced GFP signal of wild-type E. coli, primary screen, bacterial rRNA inhibitor project, GFP/RFP fluorescence, OD600, single point. E. coli WT GFP vs humanized-ribosome RFP mutants, 24 h; hits give low values; DMSO median 0, no signal -100. GFP signal change (wild-type ribosome), % (concentration not given with the values). 350,000 tested, 1.6% active;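 active = significant combined selectivity score with lowered wild-type GFP, culture density cut under 30%, mutant RFP and density less affected; inactive = any of these conditions unmet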
AID977621: growth inhibition of wild-type GFP E. coli, dose response, H69 mutant RFP, cherry-pick. shares compounds with rRNA inh HTS. AID 977621, 2014. 1,900 tested, under 10 active. E. coli wild-type GFP strain growth, fluorescence, 24 h. activity change, negative = inhibition at 50 µM;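 active = Wild-type ribosome reporter drop at least double the humanized mutant ribosome reporter drop, growth loss under a set limit; inconclusive = no clear call, values can overlap the other calls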;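 note: wild-type GFP and H69 mutant RFP strains grown together 50/50 in each well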
AID977628: E. coli growth inhibition, wild-type GFP versus h24 humanized RFP strain, dose response, h24 mutant RFP vs wild-type GFP, cherry-pick; shares compounds with rRNA inh HTS; E. coli WT GFP strain growth, fluorescence, 24 h; activity change, negative = inhibition at 50 µM; 1,900 tested, under 10 active;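 active = compound lowering the normal-ribosome reporter at least twice as much as the humanized-ribosome reporter, growth loss under a set limit; inconclusive = no clear call, values can overlap the other calls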;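 note: wild-type GFP and h24 humanized RFP strains co-cultured 1 to 1 per well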
Of the large screens only hits and unclear results are named; the others gave an inactive call (follow-up assays come after a bar, where shown). Shown are actives, neighbours in structure and some others; about 2.9% of the full set was active somewhere.

COc1ccc2oc(C)c(C(=O)c3ccc(C)cc3)c2c1	none (no result: PGC1a acetyl inh, Vif inh)
C[C@@H]1CN([C@H](C)CO)C(=O)c2cc(NC(=O)Cc3ccccc3)ccc2O[C@@H]1CN(C)Cc1ccc(Oc2ccccc2)cc1	none (no result: Vif inh)
CO[C@H]1CN(C)C(=O)c2cc(NS(=O)(=O)c3cccc(F)c3)ccc2OC[C@H](C)NC[C@H]1C	none (no result: Vif inh)
O=C(NCc1ccccc1)C1C(=O)Nc2ccccc2C(=O)N1c1ccc2c(c1)OCCO2 (stereo not given)	rRNA inh HTS -17 (no result: PGC1a acetyl inh, Cneo AK release, PglD inh, Vif inh) | AID977621 inactive | AID977628 inactive
C[C@@H]1CCCCO[C@@H](CN(C)C(=O)CCCN(C)C)[C@H](C)CN([C@@H](C)CO)C(=O)c2cc(NC(=O)Nc3cccc4ccccc34)ccc2O1	none (no result: Vif inh) | AID977628 inconclusive
C[C@@H]1CN([C@H](C)CO)C(=O)c2cccc(NC(=O)c3ccncc3)c2O[C@@H]1CN(C)S(=O)(=O)c1ccc(Cl)cc1	rRNA inh HTS -23.0 (no result: Vif inh) | AID977628 inconclusive
C[C@H]1CN([C@@H](C)CO)C(=O)Cc2cc(NS(=O)(=O)c3ccccc3)ccc2O[C@@H]1CN(C)Cc1ccc(C(=O)O)cc1	none (no result: Cneo AK release, PglD inh, Vif inh)
COCC(=O)N(C)C[C@@H]1Oc2ncc(C#CC(C)(C)O)cc2C(=O)N([C@H](C)CO)C[C@@H]1C	none (no result: Vif inh)
Cc1onc(-c2c(Cl)cccc2Cl)c1C(=O)Nc1ccc(Cl)cn1	rRNA inh HTS -20.5 (no result: Cneo AK release, PglD inh) | AID977621 inactive | AID977628 inactive
O=C(CNC(=O)C1COc2ccccc2O1)N/N=C\c1ccccc1Cl (stereo not given)	none
CCC1C/C(=C\c2cc(OC)c(OC)cc2OC)C(=O)/C(=C/c2cc(OC)c(OC)cc2OC)C1 (stereo not given)	none (no result: PGC1a acetyl inh, Cneo AK release, PglD inh, FGF22 binding, rRNA inh HTS)
CN1C(=O)c2cc(NC(=O)C3CCCCC3)ccc2OC[C@H]2O[C@H](CC(=O)NCCc3ccncc3)CC[C@@H]21	none (no result: Vif inh)
CCc1nc2ccccc2c(C(=O)OCC(=O)NC(=O)c2cccn2C)c1C	rRNA inh HTS -24.5 | AID977621 inconclusive | AID977628 inactive
Cc1onc(-c2ccccc2Cl)c1C(=O)Nc1ccc(Cl)cn1	rRNA inh HTS -22.4 (no result: PGC1a acetyl inh, Cneo AK release, PglD inh) | AID977621 inactive | AID977628 inactive
O=C(Nc1ccc(Cl)c(Cl)c1)N[C@H]1CC[C@@H](CCn2cc(C3CCCCC3)nn2)O[C@@H]1CO	rRNA inh HTS -44 (no result: Vif inh) | AID977628 inconclusive
C[C@@H]1CN([C@H](C)CO)C(=O)c2cccc(NC(=O)NC3CCCCC3)c2O[C@@H]1CN(C)C	none (no result: Vif inh)
Cc1ccn2cc(-c3cccc(NC(=O)c4cccs4)c3)nc2c1	rRNA inh HTS -35.9 (no result: PGC1a acetyl inh, Cneo AK release, PglD inh) | AID977621 inactive | AID977628 inactive
Cc1ccccc1CSc1nnc(-c2ccccn2)n1C	rRNA inh HTS -20.9 | AID977621 inactive | AID977628 inconclusive
Cc1cc2nc(-c3ccc4c(c3)CCC4)ccn2n1	rRNA inh HTS -30.6 (no result: Cneo AK release, PglD inh) | AID977628 inconclusive
Cc1cccc(-c2noc(-c3ccccc3C(=O)NCc3ccco3)n2)c1	rRNA inh HTS -33 | AID977621 inactive | AID977628 inactive
CCC1(CC)NC(=O)N(CC(=O)N2N=C(c3ccc(Cl)cc3)CC2c2ccco2)C1=O (stereo not given)	rRNA inh HTS -25.4 | AID977621 inactive | AID977628 inconclusive
COC(=O)Nc1nc2ccc(SC(C)C)cc2[nH]1	Vif inh inconclusive
COc1ccc(NC(=O)O[C@H](c2ccc(OC)c(O)c2)[C@@H](CCO)OC)cc1	none (no result: Vif inh, rRNA inh HTS)
CCCCc1cc2c(cc1NC(=O)CN1CCCCC1)OCCO2	rRNA inh HTS -18 | AID977628 inactive
COc1ccc(-n2c(COc3cccc(C)c3)n[nH]c2=S)cc1	rRNA inh HTS -20 | AID977621 inactive | AID977628 inactive
COc1cc(OC)cc(C(=O)Nc2ccc(S(=O)(=O)Nc3cnc4ccccc4n3)cc2)c1	rRNA inh HTS -44 | AID977621 inactive
CCCNC(=O)c1noc2c1CCc1cc(OC)ccc1-2	rRNA inh HTS -27.8 | AID977621 inconclusive
Cn1cc(/C=N/NC(=O)c2ccccc2O)c2ccccc21	none
Cc1ccc(-c2cc[n+](Cc3ccccc3)cc2)cc1	rRNA inh HTS -32 (no result: Cneo AK release, PglD inh) | AID977621 inactive | AID977628 inconclusive
COc1ccc2c3c([nH]c2c1)[C@@H](CO)N(CC1CCOCC1)CC31CN(CC2CCOCC2)C1	none (no result: Cneo AK release, PglD inh, Vif inh)
C[C@@H]1CCCCO[C@@H](CN(C)C(=O)CCCN(C)C)[C@H](C)CN([C@H](C)CO)C(=O)c2cc(NC(=O)Nc3cccc4ccccc34)ccc2O1	none (no result: Vif inh) | AID977621 inactive | AID977628 inconclusive
COc1cc(NC(=O)COC(=O)CC(C)(C)C)c(C)cc1[N+](=O)[O-]	rRNA inh HTS -22.4 (no result: PGC1a acetyl inh, Cneo AK release, PglD inh) | AID977621 inconclusive
CC(C)NC(=O)N(C)C[C@H]1Oc2ccc(NC(=O)Nc3ccc(C(F)(F)F)cc3)cc2CC(=O)N([C@@H](C)CO)C[C@@H]1C	none (no result: Vif inh)
CCS(=O)(=O)Nc1ccc2c(c1)C(=O)N(C)[C@H]1CC[C@@H](CC(=O)Nc3ccccc3)O[C@@H]1CO2	none (no result: Vif inh)
O=C(Nc1cccc(Cl)c1)N1C[C@@H]2[C@H](c3ccccc31)[C@@H](CO)N2CC1CCCCC1	rRNA inh HTS -56 (no result: Vif inh, FGF22 binding) | AID977621 inconclusive
O=C(Nc1cccnc1)c1ccc([N+](=O)[O-])o1	rRNA inh HTS -19 | AID977628 inconclusive
C[C@@H]1CN([C@@H](C)CO)C(=O)CCCn2cc(nn2)CO[C@@H]1CN(C)Cc1ccc(Cl)c(Cl)c1	none (no result: Cneo AK release, PglD inh, Vif inh, FGF22 binding)
N#CC1CN(Cc2ccccc2)CN(Cc2ccccc2)C1	rRNA inh HTS -26.9 (no result: PGC1a acetyl inh, Cneo AK release, PglD inh) | AID977628 inconclusive
CCc1cccc(NC(=O)c2ccc3c(=O)n4c(nc3c2)CCCCC4)c1	rRNA inh HTS -19 | AID977621 inactive | AID977628 inactive
C[C@H](CO)N1C[C@H](C)[C@@H](CN(C)C(=O)Nc2ccc(F)cc2)Oc2c(NS(=O)(=O)c3cccs3)cccc2C1=O	none (no result: Vif inh)
c1ccc(Cc2nc3ccccc3s2)cc1	rRNA inh HTS -18 | AID977628 inactive
O=C1CCCCC1Nc1ccc(Br)cc1 (stereo not given)	rRNA inh HTS -18.6 (no result: PGC1a acetyl inh, Cneo AK release, PglD inh) | AID977621 inactive | AID977628 inactive

Screening results from PubChem.
